# Bioassay records as filed in PubChem.
# Rpn11 block = Rpn11 (PSMD14) deubiquitinase inhibitors, primary screen, biochemical, fluorescence polarization, uHTS; 26S proteasome non-ATPase regulatory subunit 14 (Homo sapiens), O00487; human 26S proteasome, Ub4-pepOG fluorescence polarization; 20S core pre-blocked with epoxomicin; actives 0.59% (n = 360,000); inhibition, % at 20 µM;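 active = inhibition at 20 µM, scaled to each plate's controls, above about 33%, limit read from the data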
# TbMetRS inhib = T. brucei MetRS inhibitors, primary screen, biochemical, luminescence. methionyl-tRNA synthetase (Trypanosoma brucei brucei). purified T. brucei MetRS, ATP depletion, Kinase-Glo luminescence. inhibition, % at 11.9 µM. actives 0.4% (n = 360,000). AID 624268, 2012;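 active = inhibition above a per-plate cutoff of the control wells' mean inhibition plus 3 SD, cut at about 5.5% in these data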;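 also: 0% = DMSO wells median and 100% = median of wells with control inhibitor compound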
#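 Material: T. brucei methionyl-tRNA synthetase, purified; reagent: substrates ATP, L-methionine and bulk Escherichia coli tRNA; dosing: 11.9 µM single point; timing: 15 min plus 2 h at 25 °C; detection: luminescence of leftover ATP; evaluation: % inhibition; control set: DMSO-only wells as low control; replicates: singlicate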
# Neddylation inh = inhibitors of cullin neddylation, primary screen, biochemical, TR-FRET, uHTS, NAE and Ubc12. actives 0.58% (n = 360,000). NEDD8-conjugating enzyme Ubc12 (Homo sapiens) + NEDD8-activating enzyme E1 regulatory …. inhibition, % at 25 µM; in the data active = inhibition above about 36%
# CSN inh = inhibitors of CSN-mediated cullin deneddylation, primary screen, biochemical, fluorescence polarization, uHTS; AID 651999, 2013; actives 0.38% (n = 360,000); COP9 signalosome complex subunit 5 (Homo sapiens), Q92905; Purified CSN, SCF-Nedd8-OG deneddylation; inhibition, % at 12.5 µM;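 active = pattern-corrected inhibition above about 35%, with an unprinted fluorescence ratio check between 0.5 and 1.5, limit read from the data, passing the limit was not always enough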;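 also: 0% = enzyme with substrate and 100% = substrate without enzyme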
# Target sequence (Q92905 whole entry, looked up, one chain of several): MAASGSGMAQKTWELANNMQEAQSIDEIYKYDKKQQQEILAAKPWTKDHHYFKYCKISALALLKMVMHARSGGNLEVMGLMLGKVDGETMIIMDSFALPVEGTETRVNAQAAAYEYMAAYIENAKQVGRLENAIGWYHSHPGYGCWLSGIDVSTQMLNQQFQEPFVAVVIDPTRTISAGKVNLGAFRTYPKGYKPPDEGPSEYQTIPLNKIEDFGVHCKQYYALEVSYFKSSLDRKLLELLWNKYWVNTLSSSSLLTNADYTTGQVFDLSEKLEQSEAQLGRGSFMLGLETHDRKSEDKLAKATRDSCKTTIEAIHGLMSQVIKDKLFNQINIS
#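 Assay system: HEK293T-derived human Csn5 enzyme; quantity: 0.24 nM enzyme; medium: Tris/NaCl/DTT buffer, pH 7.5; also added: substrate SCFSkp2-Nedd8OG, 10 nM; doses: 12.5 µM compound; schedule: 90 min reaction at room temperature; signal: FP; read-out: % inhibition of substrate cleavage by Csn5; benchmarks: substrate-only high control, full reaction low control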
# PREPL inh = PREPL enzyme inhibitors, primary screen, biochemical, fluorescence polarization | Prolyl endopeptidase-like (Homo sapiens), Q4J6C6 | recombinant PREPL, fluorescence polarization activity-based probe | inhibition, % at 5.96 µM | actives 0.68% (n = 320,000) | AID 2751, 2010; in the data active = inhibition above about 43%;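 also: 0% = enzyme with DMSO and 100% = wells lacking enzyme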
# HNF4A DNA FP = change in binding of human HNF4A to DNA, primary screen, biochemical, fluorescence polarization, FITC-DNA | 1 h | actives 0.3% (n = 360,000) | activity change, % at 10 µM; in the data active = activity change above about 30%, passing the limit was not always enough
# Rpn11 inh conf = Rpn11 (PSMD14) deubiquitinase inhibitors, confirmation, biochemical, fluorescence polarization, single concentration. purified human 26S proteasome, Ub4-pepOG fluorescence polarization; proteasome pretreated with epoxomicin. AID 602318, 2012. shares compounds with Rpn11 block. inhibition, % at 20 µM. actives 29% (n = 1,900)
# MMP-2 inh = MMP-2 enzyme inhibition, confirmation, counter-screen for RPN11 inhibitor project, biochemical, fluorescence, single concentration. shares compounds with Rpn11 block. recombinant MMP-2, FRET peptide cleavage fluorescence. inhibition, % at 20 µM. actives 4% (n = 1,900). AID 602330, 2012;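 also: human MMP-2 activated beforehand with APMA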
# Thrombin FP = bovine thrombin protease inhibition, confirmation, counter-screen for Rpn11 inhibitor project, biochemical, fluorescence polarization, single concentration; AID 602333, 2012; shares compounds with Rpn11 block; actives 13% (n = 1,900); inhibition, % at 20 µM; bovine thrombin cleavage of Ub4-pepOG;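 active = mean inhibition at least 40% at 20 µM, or signal 3 deviations below plate average, so some actives read negative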;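 also: plate controls were thrombin with DMSO for no effect and buffer wells lacking thrombin for full effect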
# * hit, by the source's call; i = inactive; . = not tested or not shown. An excerpt weighted towards active compounds, which were near 2.4% of everything screened. Rule as the data show it, unless noted: active = inhibition above about 40%; inactive = the rest.
SMILES,Rpn11 block,TbMetRS inhib,Neddylation inh,CSN inh,PREPL inh,HNF4A DNA FP,Rpn11 inh conf,MMP-2 inh,Thrombin FP
CC1CCCN(S(=O)(=O)c2ccc(Br)s2)C1 (stereo unspecified),46*,0,-6,-5,-3,17,8,-34,6
COc1ccc(N2CCN(C(c3cc(OC)ccc3OC)c3nnnn3Cc3ccco3)CC2)cc1 (stereo unspecified),30*,0,7,5,4,-4,-13,3,-11
CN1CCCNc2nc3ccccc3nc21,46*,0,.,10,2,4,-3,-49,-8
NS(=O)(=O)c1ccc(NC(=O)c2cccc(N3C(=O)c4ccccc4C3=O)c2)cc1,79*,1,-26,33,0,49,82*,i,-12
CCOc1ccc(Nc2nc3ccccc3n2C)cc1,-2,0,1,6,-3,5,.,.,.
CN1CCc2c(sc3c2C(=O)NC(c2cccs2)N3)C1 (stereo unspecified),6,-1,13,4,18,1,.,.,.
CCOc1ccc2nc(SCC(=O)N3c4ccccc4Sc4ccccc43)c(C#N)cc2c1,59*,0,i,-3,5,3,9,-29,-2
COc1ccc2c(c1)C1=NN(/C(C)=C/C(C)=O)C(c3ccc(F)cc3)C1CC2 (stereo unspecified),15,0,13,3,7,10,.,.,.
CCOC(=O)C1=C(N)n2c(s/c(=C\c3cccnc3)c2=O)=C(C(=O)OC)C1c1cccnc1 (stereo unspecified),35*,0,-3,67*,-5,0,-16,-7,-23
Cc1ccc(-c2nc3ccccc3o2)cc1NC(=S)NC(=O)c1cc2ccccc2o1,47*,0,2,-5,-3,18,-3,-14,11
CN(CCCNC(=O)c1cccn2c(=O)c3ccccc3nc12)Cc1ccccc1,5,0,28,1,13,-1,.,.,.
Clc1ccc(-c2nsc(N3CCOCC3)n2)c(Cl)c1,2,0,-13,0,-2,1,.,.,.
Cc1ccc(S(=O)(=O)/N=C2/NC(=O)/C(=C/c3ccc(Br)o3)S2)cc1,61*,0,10,34,-7,12,28,-8,18
Cc1sc2nc(SCC(=O)c3cc(C)n(CC4CCCO4)c3C)n(C(C)C)c(=O)c2c1C (stereo unspecified),123*,0,-4,-3,-3,0,-6,2,-3
CCOc1ccc(C(=O)Nc2cccc(-c3nc4cccnc4o3)c2)cc1Cl,55*,-1,20,-7,16,2,19,-24,3
Cc1ccc(-c2c(C#N)c(N)n3c(nc4ccccc43)c2C#N)cc1,63*,-1,.,16,3,10,63*,3,82*
